Assay results: ChEMBL document CHEMBL1127359, “Synthetic laminin-like peptides and pseudopeptides as potential antimetastatic agents” (1994)
Square brackets hold non-standard residues; d marks the D form. Peptide text beside a SMILES is read from it. Phe(4-NH2) = Nc1ccc(C[C@H](N)C(=O)O)cc1; Phe(4-F) = N[C@@H](Cc1ccc(F)cc1)C(=O)O

How the values were obtained:
Format in all cases: functional, cell-based
B16-F10 [1] = test: Antimetastatic activity against HT1080 and B16F10 cells in cell attachment assay; Moderat attachment activity
How it was run: (§1)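 Peptide dissolved in water with a drop of acetic acid and dried overnight onto culture wells (amount given is quantity dried on plastic). Wells blocked with EMEM/3% BSA 30 min at 37 °C, then EMEM/0.02% BSA. HT-1080 or B16F10 cells (4 × 10⁴) added, 1 h at 37 °C, 5% CO₂. PBS wash; attached cells fixed, stained and counted (eight fields/well) or trypsinized and Coulter-counted; duplicate wells, mean ± SD.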

B16-F10 [2] = test: Antimetastatic activity against HT1080 and B16F10 cells in cell attachment assay; Low attachment activity
B16-F10 [3] = test: Antimetastatic activity against HT1080 and B16F10 cells in cell attachment assay; Moderate attachment activity; how it was run: as §1
B16-F10 [4] = test: Antimetastatic activity against HT1080 and B16F10 cells in cell attachment assay; moderate attachment activity; how it was run: as §1
B16-F10 [5] = test: Antimetastatic activity against HT1080 and B16F10 cells in cell attachment assay; high attachment activity with about 70% of cells attached
B16-F10 [6] = test: Antimetastatic activity against HT1080 and B16F10 cells in cell attachment assay; low attachment activity
B16-F10 [7] = test: Antimetastatic activity against HT1080 and B16F10 cells in cell attachment assay; high, but not maximal, attachment activity; how it was run: as §1

Q: How did the Activity (B16-F10 [1]) turn out when `CC[C@H](C)[C@H](NC[C@@H](N)Cc1ccc(O)cc1)C(=O)NCC(=O)N[C@@H](CO)C(=O)N[C@@H](CCCN=C(N)N)C(N)=O` was run?
A: The Activity was “Moderat attachment activity”.

Q: H-FIGSR-NH2 was tested. Which Activity (B16-F10 [2]) did it give?
A: Its Activity is “Low attachment activity”.

Q: For `CC[C@H](C)[C@H](NC(=O)[C@@H](N)Cc1ccc(F)cc1)C(=O)NCC(=O)N[C@@H](CO)C(=O)N[C@@H](CCCN=C(N)N)C(N)=O` (H-[Phe(4-F)]IGSR-NH2), which Activity (B16-F10 [3]) is on record?
A: Its Activity is “Moderate attachment activity”.

Q: With `CC[C@H](C)[C@H](NC(=O)[C@@H](N)Cc1ccc(O)cc1)C(=O)NCC(=O)N[C@@H](CO)C(=O)N[C@@H](CCCN=C(N)N)C(N)=O` as the compound, how does the Activity (B16-F10 [2]) read?
A: Its Activity is “Low attachment activity”.

Q: With `CC[C@H](C)[C@@H](C(=O)NCC(=O)N[C@@H](CO)C(=O)N[C@@H](CCCN=C(N)N)C(N)=O)N(C=O)C[C@@H](N)Cc1ccc(O)cc1` as the compound, how does the Activity (B16-F10 [4]) read?
A: The Activity was “moderate attachment activity”.

Q: Which Activity (B16-F10 [5]) does the source give for `CC[C@H](C)[C@H](NC(=O)[C@H](N)Cc1ccc(O)cc1)C(=O)NCC(=O)N[C@@H](CO)C(=O)N[C@@H](CCCN=C(N)N)C(=O)O` [LAMININ] here?
A: Its Activity is “high attachment activity with about 70% of cells attached”.

Q: How did the Activity (B16-F10 [6]) turn out when `CC[C@H](C)[C@H](NC(=O)[C@@H](N)Cc1ccc(O)cc1)C(=O)NCCN[C@@H](CO)C(=O)N[C@@H](CCCN=C(N)N)C(N)=O` was run?
A: Its Activity is “low attachment activity”.

Q: Which Activity (B16-F10 [5]) does the source give for H-CYIGSRYIGSRYIGSR-NH2 here?
A: The Activity was “high attachment activity with about 70% of cells attached”.

Q: Which Activity (B16-F10 [7]) does the source give for `CC[C@H](C)[C@H](NC(=O)[C@@H](N)Cc1ccc(N)cc1)C(=O)NCC(=O)N[C@@H](CO)C(=O)N[C@@H](CCCN=C(N)N)C(N)=O` (H-[Phe(4-NH2)]IGSR-NH2) here?
A: Its Activity is “high, but not maximal, attachment activity”.

Q: Which Activity (B16-F10 [2]) does the source give for `CC[C@H](C)[C@H](NC(=O)[C@@H](N)Cc1ccc(O)cc1)C(=O)NCC(=O)N[C@@H](CO)CN[C@@H](CCCN=C(N)N)C(N)=O` here?
A: Its Activity is “Low attachment activity”.

Q: For `CC[C@H](C)[C@@H](CNCC(=O)N[C@@H](CO)C(=O)N[C@@H](CCCN=C(N)N)C(N)=O)NC(=O)[C@@H](N)Cc1ccc(O)cc1`, which Activity (B16-F10 [6]) is on record?
A: The Activity was “low attachment activity”.

Q: For `CC[C@H](C)[C@H](NC(=O)[C@H](N)Cc1ccc(O)cc1)C(=O)NCC(=O)N[C@@H](CO)C(=O)N[C@@H](CCCN=C(N)N)C(N)=O`, which Activity (B16-F10 [2]) is on record?
A: Its Activity is “Low attachment activity”.
